According to ChEMBL document CHEMBL1137087, “Discovery of novel 2,8-diazaspiro[4.5]decanes as orally active glycoprotein IIb-IIIa antagonists” (J Med Chem, 2004):
Where “and” joins values, the source holds several entries; their conditions need not be identical. Equal entries are not always repeated.

Assays:
[1] = molecular target: Integrin alpha-IIb/beta-3 (Homo sapiens, UniProt P05106+P08514); test: Tested for inhibition of the binding of fibrinogen to purified human GPIIb-IIIa in a 96-well format (ELISA assay); assay type: protein-complex assay
Chain of Integrin alpha-IIb/beta-3 (P05106 27-788 limits assumed): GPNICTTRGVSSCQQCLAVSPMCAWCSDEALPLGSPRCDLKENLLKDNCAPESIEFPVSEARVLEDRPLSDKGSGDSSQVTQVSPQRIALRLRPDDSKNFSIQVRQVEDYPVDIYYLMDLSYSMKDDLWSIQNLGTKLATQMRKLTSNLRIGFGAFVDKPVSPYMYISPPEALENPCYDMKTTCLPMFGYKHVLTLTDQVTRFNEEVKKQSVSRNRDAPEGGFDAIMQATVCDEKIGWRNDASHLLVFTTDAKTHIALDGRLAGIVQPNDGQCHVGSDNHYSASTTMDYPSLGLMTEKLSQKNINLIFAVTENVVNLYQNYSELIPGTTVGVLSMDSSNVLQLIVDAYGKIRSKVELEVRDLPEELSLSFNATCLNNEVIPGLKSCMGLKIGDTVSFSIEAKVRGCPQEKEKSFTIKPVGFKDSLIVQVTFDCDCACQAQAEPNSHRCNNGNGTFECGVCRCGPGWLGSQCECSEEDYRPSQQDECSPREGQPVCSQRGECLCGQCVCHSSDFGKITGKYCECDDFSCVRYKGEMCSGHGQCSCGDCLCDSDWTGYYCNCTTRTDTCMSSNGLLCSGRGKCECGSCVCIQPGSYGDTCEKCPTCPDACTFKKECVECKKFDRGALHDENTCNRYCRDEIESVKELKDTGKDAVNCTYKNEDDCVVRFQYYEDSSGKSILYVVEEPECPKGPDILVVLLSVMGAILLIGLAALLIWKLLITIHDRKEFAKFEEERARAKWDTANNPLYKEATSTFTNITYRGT
Chain of Integrin alpha-IIb/beta-3 (P08514 32-887 limits assumed): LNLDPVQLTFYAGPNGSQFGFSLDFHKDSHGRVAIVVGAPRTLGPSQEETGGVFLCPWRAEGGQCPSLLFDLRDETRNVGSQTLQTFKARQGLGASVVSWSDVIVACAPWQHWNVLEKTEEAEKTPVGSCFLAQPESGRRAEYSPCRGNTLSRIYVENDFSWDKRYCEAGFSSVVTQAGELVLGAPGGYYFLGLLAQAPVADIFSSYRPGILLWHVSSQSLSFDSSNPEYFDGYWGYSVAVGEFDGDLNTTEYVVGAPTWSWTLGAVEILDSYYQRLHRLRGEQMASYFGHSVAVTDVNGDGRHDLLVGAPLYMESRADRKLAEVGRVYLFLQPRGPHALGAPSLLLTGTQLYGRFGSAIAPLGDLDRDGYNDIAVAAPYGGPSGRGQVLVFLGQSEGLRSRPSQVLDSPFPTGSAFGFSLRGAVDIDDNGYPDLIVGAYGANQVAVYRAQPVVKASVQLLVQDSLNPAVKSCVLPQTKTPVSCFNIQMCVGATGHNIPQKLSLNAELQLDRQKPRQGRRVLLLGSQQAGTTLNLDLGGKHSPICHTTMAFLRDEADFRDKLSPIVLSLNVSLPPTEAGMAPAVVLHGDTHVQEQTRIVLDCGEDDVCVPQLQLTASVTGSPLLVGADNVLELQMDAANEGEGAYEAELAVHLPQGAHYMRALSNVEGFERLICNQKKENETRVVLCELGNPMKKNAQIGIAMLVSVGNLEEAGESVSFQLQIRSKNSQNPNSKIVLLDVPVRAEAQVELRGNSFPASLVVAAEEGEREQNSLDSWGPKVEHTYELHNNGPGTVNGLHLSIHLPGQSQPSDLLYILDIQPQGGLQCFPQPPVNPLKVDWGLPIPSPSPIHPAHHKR
Chain of Integrin alpha-IIb/beta-3 (P08514 891-1039 limits assumed): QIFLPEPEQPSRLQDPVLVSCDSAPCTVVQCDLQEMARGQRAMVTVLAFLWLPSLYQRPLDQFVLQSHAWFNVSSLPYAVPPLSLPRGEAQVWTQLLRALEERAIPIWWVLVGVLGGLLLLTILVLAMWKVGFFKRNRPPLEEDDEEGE
Summary of the method: (§1)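 Purified GPIIb-IIIa or vitronectin receptor, 0.5 μg/well, coated overnight at 4 °C, BSA-blocked. Compound plus 10 nM biotinylated ligand added in triplicate, 2 h at room temperature, pH 7.4 Tris with CaCl2 and BSA.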

[2] = (§2) Area under curve was determined after oral administration in rats; assay type: ADME, organism-based; set-up: concentration or dose not given beside the values; settings: rat, in vivo
Summary of the method: (§3)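 Sprague Dawley rats instrumented 2 days before, conscious; prodrug in water given orally and free acid in 50% PEG-300 intravenously, 1 mg/kg each, six rats per group. Serial blood sampling on EDTA or citrate; plasma deproteinized with acetonitrile plus internal standard, filtered. AUC, Cmax and t1/2β from mean concentration–time curves; F = oral AUC / iv AUC.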

Mus musculus [3] = test: Compound was tested for bleeding time in mice at a dose of 10 mg/kg vs DMSO (vehicle); assay type: functional
Summary of the method: (§4)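 Anesthetized female C57/bl mice given an iv tail-vein bolus in 10% DMSO in water (~150 μL); vehicle controls received DMSO. Tail transected 2 mm from the tip and immersed in 37 °C normal saline. Bleeding time recorded to cessation of flow by visual inspection, up to 900 s.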

Mus musculus [4] = test: Compound was tested for bleeding time in mice at a dose of 40 mg/kg vs DMSO (vehicle); assay type: functional; summary of the method: as §4
Mus musculus [5] = test: Compound was tested for bleeding time in mice at a dose of 50 mg/kg vs DMSO (vehicle); assay type: functional; summary of the method: as §4
Mus musculus [6] = test: Compound was tested for bleeding time in mice at a dose of 100 mg/kg vs DMSO (vehicle); assay type: functional; summary of the method: as §4
Integrin alpha-V/beta-3 = Integrin alpha-V/beta-3 (Homo sapiens, UniProt P05106+P06756); test: Inhibition of vitronectin binding to Vitronectin receptor (alpha V beta 3); assay type: protein-complex assay
Chain of Integrin alpha-V/beta-3 (P05106 27-788 limits assumed): as the sequence (P05106 27-788 limits assumed) above
Chain of Integrin alpha-V/beta-3 (P06756 31-889 limits assumed): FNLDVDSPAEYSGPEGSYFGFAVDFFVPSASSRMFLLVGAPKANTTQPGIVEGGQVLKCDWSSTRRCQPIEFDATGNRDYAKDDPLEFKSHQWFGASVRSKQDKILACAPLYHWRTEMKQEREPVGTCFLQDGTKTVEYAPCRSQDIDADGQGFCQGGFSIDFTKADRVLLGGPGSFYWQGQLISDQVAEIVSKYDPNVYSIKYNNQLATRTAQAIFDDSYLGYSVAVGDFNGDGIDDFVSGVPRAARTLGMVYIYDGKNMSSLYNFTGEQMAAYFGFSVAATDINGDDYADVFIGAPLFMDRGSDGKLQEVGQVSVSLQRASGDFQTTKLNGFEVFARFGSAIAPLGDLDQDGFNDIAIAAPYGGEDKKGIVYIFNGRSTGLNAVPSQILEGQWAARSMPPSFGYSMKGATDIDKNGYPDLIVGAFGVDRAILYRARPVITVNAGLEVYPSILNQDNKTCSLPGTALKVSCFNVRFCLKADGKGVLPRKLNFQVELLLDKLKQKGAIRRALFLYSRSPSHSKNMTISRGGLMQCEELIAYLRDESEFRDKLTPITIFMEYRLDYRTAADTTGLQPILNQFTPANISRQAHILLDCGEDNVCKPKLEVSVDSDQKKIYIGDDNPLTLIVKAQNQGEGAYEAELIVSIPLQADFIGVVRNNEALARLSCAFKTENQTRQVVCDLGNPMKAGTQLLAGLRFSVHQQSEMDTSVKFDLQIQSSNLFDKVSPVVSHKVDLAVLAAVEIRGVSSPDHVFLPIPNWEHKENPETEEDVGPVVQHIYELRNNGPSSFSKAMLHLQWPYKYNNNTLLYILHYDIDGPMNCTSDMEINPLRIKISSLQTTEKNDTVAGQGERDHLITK
Chain of Integrin alpha-V/beta-3 (P06756 891-1048 limits assumed): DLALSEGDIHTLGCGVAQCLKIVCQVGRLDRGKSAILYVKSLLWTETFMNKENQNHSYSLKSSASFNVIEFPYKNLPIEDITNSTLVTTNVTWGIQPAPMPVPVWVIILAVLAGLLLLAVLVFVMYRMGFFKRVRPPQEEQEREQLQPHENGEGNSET
Summary of the method: as §1, with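 “BSA. Detected by anti-biotin alkaline phosphatase conjugate, read at 405 nm; BSA-well binding subtracted; IC50 from three experiments.” for “BSA.”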

[7] = Clearance of the drug was measured in cynomolgus; assay type: ADME; settings: cercopithecidae, in vivo; read-out: CI
Summary of the method: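 Fasted, chair-restrained cynomolgus monkeys. Active acid given as a 15 min iv infusion in 50% PEG-300 diluted with plasmalyte; prodrug given a week later in water by nasogastric tube to the same animals. EDTA plasma sampled over 0–48 h and assayed by LC/MS/MS. t1/2β taken from the terminal log-linear phase; Vz = dose/(AUCINF·λz); F corrected for molecular weight and dose.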

Canis familiaris = organism: Canis familiaris; test: Clearance of the drug was measured in the plasma of dog; assay type: ADME, organism-based, Canis lupus familiaris; settings: in vivo
Summary of the method: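 Fasted male beagle dogs (n = 4): prodrug at 1 mg/kg orally, active drug intravenously. Plasma drug measured by LC/MS/MS. t1/2β from the linear portion of the log concentration–time curve; Vz = dose/(AUCINF·λz); F corrected for molecular weight and dose differences.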

[8] = as §2; assay type: ADME, organism-based; settings: rat, in vivo; summary of the method: as §3
[9] = Inhibition of Human umbilical vein endothelial cells (HUVEC) adhesion to vitronectin; assay type: cell-based
[10] = Inhibition of Human umbilical vein endothelial cells (HUVEC) adhesion to fibronectin; assay type: cell-based
Rattus norvegicus = organism: Rattus norvegicus; test: Bioavailability in rat; assay type: ADME, organism-based; settings: in vivo; summary of the method: as §3
[11] = Inhibition of Human umbilical vein endothelial cells (HUVEC) adhesion to Vitronectin; assay type: cell-based

Row | IC50 [1] | SMILES | other results
1 | 410 nM | N=C(N)c1ccc(N2C(=O)CC3(CCN(C(=O)NCCC(=O)O)CC3)C2=O)cc1 | 
2 | 100 nM | CN1C(=O)N(c2ccc(C(=N)N)cc2)C(=O)C12CCN(C(=O)CCCC(=O)O)CC2 | 
3 | 32 nM | CN1C(=O)N(c2ccc(C(=N)N)cc2)C(=O)C12CCN(C(=O)CC(CC(=O)O)c1ccccc1)CC2 (centres undefined) | 
4 |  | CCCCOC(=O)N[C@@H](CCC(=O)N1CCC2(CC1)CCN(c1ccc(C(=N)NO)cc1)C2=O)C(=O)OCC | AUC [2]: 184 ng·h/mL
5 | 21 nM | N=C(N)c1ccc(N2C(=O)NC3(CCN(C(=O)CCCC(=O)O)CC3)C2=O)cc1 | 
6 | 7800 nM | N=C(N)c1ccc(N2CCC3(CCN(CCCCC(=O)O)CC3)C2=O)cc1 | 
7 | 30 nM | CCCCOC(=O)N[C@@H](CCC(=O)N1CCC2(CC1)CC(=O)N(c1ccc(C(=N)N)cc1)C2=O)C(=O)O | 
8 | 400 nM | CN1C(=O)N(c2ccc(C(=N)N)cc2)CC12CCN(C(=O)NCCC(=O)O)CC2 | 
9 |  | CCOC(=O)CCNC(=O)N1CCC2(CC1)CC(=O)N(c1ccc(C(=N)NO)cc1)C2 | AUC [2]: 95.6 ng·h/mL
10 | 5600 nM | N=C(N)c1ccc(N2CCC3(CCN(C(=O)CCC(=O)O)CC3)C2=O)cc1 | 
11 | 4 nM | CC(CC(=O)O)NC(=O)N1CCC2(CC1)CCN(c1ccc(C(=N)N)cc1)C2=O (centres undefined) | 
12 | 5 nM | Cc1noc(C)c1S(=O)(=O)N[C@@H](CCC(=O)N1CCC2(CC1)CCN(c1ccc(C(=N)N)cc1)C2=O)C(=O)O | Bleeding time (Mus musculus [3]): 96.7 s; Bleeding time (Mus musculus [4]): 196.5 s; Bleeding time (Mus musculus [5]): 562.5 s; Bleeding time (Mus musculus [6]): 890.6 s
13 | 15800 nM | N=C(N)c1ccc(N2CCC3(CCN(C(=O)CC(=O)O)CC3)C2=O)cc1 | 
14 | 17 nM | N=C(N)c1ccc(N2CCC3(CCN(C(=O)COCC(=O)O)CC3)C2=O)cc1 | IC50 (Integrin alpha-V/beta-3): > 50000 nM
15 | 430 nM | N=C(N)c1ccc(N2C(=O)CC3(CCN(C(=O)CCCC(=O)O)CC3)C2=O)cc1 | 
16 | 20 nM | CN1C(=O)N(c2ccc(C(=N)N)cc2)CC12CCN(C(=O)CC(CC(=O)O)c1ccccc1)CC2 (centres undefined) | 
17 | 25000 nM | N=C(N)c1ccc(N2CC3(CCN(C(=O)CC(=O)O)CC3)CC2=O)cc1 | 
18 | 4 nM and 3.9 nM | N=C(N)c1ccc(N2CCC3(CCN(C(=O)NCCC(=O)O)CC3)C2=O)cc1 | IC50 (Integrin alpha-V/beta-3): > 50000 nM
19 |  | CCOC(=O)COCC(=O)N1CCC2(CC1)CCN(c1ccc(C(=N)NO)cc1)C2=O | clearance [7]: 2.7 mL/min/kg; CI (Canis familiaris): 3.28 mL/min/kg; AUC [2]: 651 ng·h/mL
20 | 1020 nM | CN1C(=O)N(c2ccc(C(=N)N)cc2)CC12CCN(C(=O)CCCC(=O)O)CC2 | 
21 |  | CCOC(=O)CCCC(=O)N1CCC2(CC1)CCN(c1ccc(C(=N)NO)cc1)C2=O | clearance [7]: 6.51 mL/min/kg; CI (Canis familiaris): 6.44 mL/min/kg; AUC [2]: 501 ng·h/mL
22 |  | CCOC(=O)CC(CC(=O)N1CCC2(CC1)CCN(c1ccc(C(=N)NO)cc1)C2=O)c1ccccc1 (centres undefined) | AUC [2]: 7.9 ng·h/mL
23 |  | CCOC(=O)CCNC(=O)N1CCC2(CC1)CCN(c1ccc(C(=N)NO)cc1)C2=O | AUC [8]: 565 ng·h/mL; clearance [7]: 5.12 mL/min/kg; CI (Canis familiaris): 8.43 mL/min/kg

Row | IC50 [1] | SMILES | other results
24 | 5 nM | C[C@H](CC(=O)O)CC(=O)N1CCC2(CC1)CCN(c1ccc(C(=N)N)cc1)C2=O | 
25 | 90 nM | N=C(N)c1ccc(N2CCC3(CCN(C(=O)CC(CC(=O)O)c4ccccc4)CC3)C2=O)cc1 (centres undefined) | 
26 | 650 nM | N=C(N)c1ccc(N2CC3(CCN(C(=O)CCCC(=O)O)CC3)CC2=O)cc1 | 
27 | 1.14 nM | CCOC(=O)COC1CCN(C(=O)[C@H](C)NC(=O)c2ccc(/C(N)=N/O)cc2)CC1 [SIBRAFIBAN] | IC50 [9]: > 50000 nM; IC50 (Integrin alpha-V/beta-3): > 50000 nM; IC50 [10]: > 50000 nM
28 | 5 nM | CCCCOC(=O)N[C@@H](CCC(=O)N1CCC2(CC1)CCN(c1ccc(C(=N)N)cc1)C2=O)C(=O)O | 
29 | 4 nM | C[C@@H](CC(=O)O)CC(=O)N1CCC2(CC1)CCN(c1ccc(C(=N)N)cc1)C2=O | 
30 | 7300 nM | N=C(N)c1ccc(N2CC3(CCN(C(=O)CCCCC(=O)O)CC3)CC2=O)cc1 | 
31 | 2.38 nM | CCOC(=O)CCNC(=O)N[C@H]1CCN(c2ccc(C(=N)N)cc2)C1=O [ORBOFIBAN] | 
32 | 15000 nM | CC(C)(COC(=O)N1CCC2(CC1)CC(=O)N(c1ccc(C(=N)N)cc1)C2)C(=O)O | 
33 |  | CCCCOC(=O)N[C@@H](CCC(=O)N1CCC2(CC1)C(=O)N(c1ccc(C(=N)NO)cc1)C(=O)N2C)C(=O)OCC | F (Rattus norvegicus): Not detected
34 | 10500 nM | N=C(N)c1ccc(N2CC3(CCN(C(=O)CCC(=O)O)CC3)CC2=O)cc1 | 
35 | 350 nM | N=C(N)c1ccc(N2CC3(CCN(C(=O)NCCC(=O)O)CC3)CC2=O)cc1 | 
36 | 329 nM | N=C(N)c1ccc(N2C(=O)NC3(CCN(C(=O)NCCC(=O)O)CC3)C2=O)cc1 | 
37 | 2 nM | Cc1ccc(S(=O)(=O)N[C@@H](CNC(=O)N2CCC3(CC2)C(=O)N(c2ccc(C(=N)N)cc2)C(=O)N3C)C(=O)O)cc1 | 
38 | 751 nM | N=C(N)c1ccc(N2CC3(CCN(C(=O)CCCC(=O)O)CC3)NC2=O)cc1 | 
39 |  | CCOC(=O)CCNC(=O)N1CCC2(CC1)C(=O)N(c1ccc(C(=N)NO)cc1)C(=O)N2C | AUC [2]: 60 ng·h/mL
40 | 50 nM | CN1C(=O)N(c2ccc(C(=N)N)cc2)C(=O)C12CCN(C(=O)NC(CC(=O)O)c1ccccc1)CC2 (centres undefined) | 
41 | 16 nM | Cc1noc(C)c1S(=O)(=O)N[C@@H](CCC(=O)N1CCC2(CC1)C(=O)N(c1ccc(C(=N)N)cc1)C(=O)N2C)C(=O)O | 
42 | 5 nM | C[C@H](CC(=O)O)NC(=O)N1CCC2(CC1)CCN(c1ccc(C(=N)N)cc1)C2=O | 
43 | 4180 nM | NC(=NN1CCOCC1)c1ccc(N2CCC3(CCN(C(=O)CCCC(=O)O)CC3)C2=O)cc1 | 
44 | 841 nM | CCNC(=N)c1ccc(N2CCC3(CCN(C(=O)CCCC(=O)O)CC3)C2=O)cc1 | 
45 |  | CCOC(=O)CCNC(=O)N1CCC2(CC1)CN(c1ccc(C(=N)NO)cc1)C(=O)N2C | AUC [2]: 24 ng·h/mL
46 | 4 nM | N=C(N)c1ccc(N2CCC3(CCN(C(=O)CCCC(=O)O)CC3)C2=O)cc1 | IC50 [11]: > 50000 nM; IC50 (Integrin alpha-V/beta-3): > 50000 nM; IC50 [10]: > 50000 nM
